From PubChem
V1R ag counter = activates human V1a receptor in oxytocin agonist counter-screen; CHO-V1R cells, Fluo-8 calcium fluorescence, agonist mode; 0% DMSO, 100% 3 nM vasopressin; AID 2797; actives 0.25% (n = 320,000); activation, % at 3 µM; P37288;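 active = activation above the mean activation of all tested compounds plus 3 SD, per screening run, cut at about 20% in these data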;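 note: signal is peak over basal fluorescence ratio across a 100 second FLIPR read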
OXTR agonist = human OXTR agonism | activation, % at 3 µM | CHO-OTR cells, Fluo-8 calcium fluorescence; normalized: DMSO 0%, oxytocin 100% | AID 2435 | actives 0.32% (n = 320,000);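 active = activation above the mean of all tested compounds plus 3 SD, cutoff set per screening run, cut at about 20% in these data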;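 note: peak over basal fluorescence ratio from a 100 s FLIPR kinetic read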
Target sequence (P30559 whole entry, looked up): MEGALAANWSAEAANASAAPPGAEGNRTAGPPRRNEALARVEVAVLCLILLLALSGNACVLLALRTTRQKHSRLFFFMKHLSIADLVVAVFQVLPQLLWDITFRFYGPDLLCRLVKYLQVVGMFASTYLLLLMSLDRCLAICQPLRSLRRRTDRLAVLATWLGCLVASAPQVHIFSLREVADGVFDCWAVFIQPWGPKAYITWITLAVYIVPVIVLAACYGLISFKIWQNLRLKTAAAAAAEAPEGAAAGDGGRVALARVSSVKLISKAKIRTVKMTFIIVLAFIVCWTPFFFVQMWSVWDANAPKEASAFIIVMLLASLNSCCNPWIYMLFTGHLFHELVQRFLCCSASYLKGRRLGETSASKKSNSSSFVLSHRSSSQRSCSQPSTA
CHO parental Ca = signal in parental CHO cells, OX1R antagonist counter-screen; parental CHO-K1, ATP-induced calcium, Fluo-8 fluorescence; inhibition, % at 5.6 µM; actives 0.63% (n = 330,000);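 active = inhibition above that plate's mean sample inhibition plus 3 SD, cut at about 26% in these data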;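 note: 0% = ATP-challenged DMSO wells and 100% = DMSO wells without ATP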
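Test system: parental CHO cells; detection: calcium-sensitive Fluo-8 fluorescence; evaluation: percent inhibition of calcium signal; also added: ATP as calcium-mobilizing challenge; repeats: one well per compound; control set: ATP-challenged DMSO wells low, unchallenged DMSO wells high; compound: single nominal dose of 5.6 µM per compound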
OX1R antag-1 = OX1R (human) antagonism; O43613; OX1R-expressing cells, FRET antagonist read-out; inhibition, % at 6.6 µM; actives 1.8% (n = 330,000); AID 485270; in the data active = inhibition mostly above about 38%, no sharp cut-off; inactive = mostly below about 40%;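 note: 0% = agonist challenge alone and 100% = reference antagonist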
OXTR potentiate = potentiates the human oxytocin receptor response | P30559 | CHO-OTR cells, Fluo-8 calcium fluorescence, potentiator mode; 0% = oxytocin EC15, 100% = EC100 | activation, % at 3 µM | actives 0.061% (n = 320,000) | AID 2445;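 active = activation above that plate's cutoff, the mean activation of tested compounds plus 3 SD, cut at about 6.6% in these data, passing the limit was not always enough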;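 note: 100% uses oxytocin at 75 nM as the full agonist control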
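Material: CHO-OTR cells, human receptor; compound dosing: single dose, 3.0 µM nominal final compound concentration; schedule: 6 min compound pre-incubation at room temperature, 100 s kinetic read; measured by: kinetic Fluo-8 calcium fluorescence; read-out basis: % activation vs EC15 and EC100 oxytocin; controls: EC15 oxytocin alone as 0%, 75 nM oxytocin as 100%; replicates: singlicate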
OX1R antag-2 = blocks the human orexin 1 receptor; actives 0.43% (n = 330,000); AID 434989; inhibition, % at 5 µM; O43613; CHO/OX1R cells, Fluo-8 calcium fluorescence, orexin A;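 active = inhibition above its plate's threshold, mean inhibition of all tested compounds on the plate plus 3 SD, cut at about 37% in these data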;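 note: 0% = orexin A challenge wells and 100% = SB-334867-A antagonist wells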
Numbers without * were called inactive. Hits are enriched below; roughly 2.6% of the tested compounds scored in any of these assays.

Screening COc1cc(SC)ccc1C(=O)N(CC(=O)Nc1ccccc1Br)Cc1ccco1 returned V1R ag counter -1, OXTR agonist -3, CHO parental Ca -20, OX1R antag-1 22, OXTR potentiate -11 and OX1R antag-2 -47.
Cc1ccc(CNC(=O)C2CC(c3ccc(C(F)(F)F)cc3)=NO2)o1 (centres undefined) was read as V1R ag counter 7, OXTR agonist 5, CHO parental Ca 62*, OX1R antag-1 28, OXTR potentiate -4 and OX1R antag-2 1.
CC(C)OC(=O)NC(C)(C)COC(=O)Nc1cccc(Cl)c1 was read as V1R ag counter 9, OXTR agonist 0, CHO parental Ca 35*, OX1R antag-1 31, OXTR potentiate -9 and OX1R antag-2 20.
`O=C1N=C(N2C=CC(=C3C=CNC=C3)C=C2)/C(=C/N=NC(=O)c2ccccc2)S1` gave V1R ag counter 0, OXTR agonist 0, CHO parental Ca 1, OX1R antag-1 80*, OXTR potentiate 0 and OX1R antag-2 -12.
Screening CC1CN(C(=O)Cn2cc(SCC(=O)N3CCOCC3)c3ccccc32)CC(C)O1 (centres undefined) returned V1R ag counter 0, OXTR agonist 0, CHO parental Ca -14, OX1R antag-1 0, OXTR potentiate -4 and OX1R antag-2 -33.
For CCCCN(C(=O)c1cc(Cl)nc2ccccc12)c1c(N)n(CCCC)c(=O)[nH]c1=O the results were V1R ag counter 0, OXTR agonist 0, CHO parental Ca -17, OX1R antag-1 6, OXTR potentiate 5 and OX1R antag-2 -25.
O=C(CCC(=O)Nc1ccc(F)cc1)N/N=C/c1ccc(O)cc1O was read as V1R ag counter 1, OXTR agonist 0, CHO parental Ca -9, OX1R antag-1 13, OXTR potentiate -9 and OX1R antag-2 -15.
COCCN(C(=O)c1ccc(OCC(C)C)cc1)c1c(N)n(Cc2ccccc2)c(=O)[nH]c1=O was read as V1R ag counter -1, OXTR agonist -1, CHO parental Ca -16, OX1R antag-1 25, OXTR potentiate -9 and OX1R antag-2 -33.
COc1ccc(-c2cn3cc(C(F)(F)F)cc(Cl)c3n2)cc1 was read as V1R ag counter -1, OXTR agonist -2, CHO parental Ca -13, OX1R antag-1 6, OXTR potentiate 11* and OX1R antag-2 -25.
For Cn1c(C(=O)N2CCN(c3ccc(Cl)cc3)CC2)cc2c(=O)[nH]c3ccccc3c21 the results were V1R ag counter 4, OXTR agonist 1, CHO parental Ca -13, OX1R antag-1 24, OXTR potentiate -24 and OX1R antag-2 -23.
`O=C1COc2ccc(C(=O)COC(=O)CCSc3ccccc3)cc2N1` gave V1R ag counter 10, OXTR agonist 12, CHO parental Ca 26, OX1R antag-1 6, OXTR potentiate -9 and OX1R antag-2 -23.
`Cc1cccc(OCC(=O)Nc2nccs2)c1C` gave V1R ag counter 3, OXTR agonist 0, CHO parental Ca -11, OX1R antag-1 23, OXTR potentiate -4 and OX1R antag-2 -16.
COc1ccc(C(=O)COC(=O)Cc2n[nH]c(=O)c3ccccc23)c(OC)c1 was read as V1R ag counter 1, OXTR agonist 0, CHO parental Ca -2, OX1R antag-1 22, OXTR potentiate -14 and OX1R antag-2 -16.
For CCN(CC)CCNC(=O)CCc1nnc2ccc(N3CCC(C)CC3)nn12 the results were V1R ag counter -1, OXTR agonist 0, CHO parental Ca 1, OX1R antag-1 12, OXTR potentiate 2 and OX1R antag-2 0.
Screening C/C(=C1/C(=O)N(c2ccc([N+](=O)[O-])cc2)N=C1c1ccccc1)N(C)C returned V1R ag counter 62*, OXTR agonist 54*, CHO parental Ca 20, OX1R antag-1 42*, OXTR potentiate -13 and OX1R antag-2 18.
Screening COc1ccc(CN2CC[C@H]3C=CC[C@@H](C(=O)NCCc4ccccc4)[C@H]3C2=O)cc1OC returned V1R ag counter -1, OXTR agonist -1, CHO parental Ca -17, OX1R antag-1 70*, OXTR potentiate -6 and OX1R antag-2 20.
For COCCNC(=O)/C(C#N)=C1\N=C(NC(=O)c2cccs2)c2ccccc21 the results were V1R ag counter 2, OXTR agonist 1, CHO parental Ca -7, OX1R antag-1 42*, OXTR potentiate 8 and OX1R antag-2 -7.
For Cc1ccc(Nc2nc(-c3cccnc3)nc3ccccc23)cc1 the results were V1R ag counter -2, OXTR agonist -3, CHO parental Ca -32, OX1R antag-1 12, OXTR potentiate -11 and OX1R antag-2 -6.
CC(C)(C)OC(=O)NCCCCCNC(=O)c1[nH]cnc1C(=O)NC1CCN(C(=O)OC(C)(C)C)CC1 was read as V1R ag counter 0, OXTR agonist -1, CHO parental Ca -24, OX1R antag-1 8, OXTR potentiate -7 and OX1R antag-2 -18.
Screening O=C(Nc1nccs1)C1CCCN1S(=O)(=O)c1ccc(Cl)cc1 (centres undefined) returned V1R ag counter 1, OXTR agonist 1, CHO parental Ca -17, OX1R antag-1 23, OXTR potentiate -3 and OX1R antag-2 5.
`O=C(CSc1nnc2n1CCCN2)c1ccc([N+](=O)[O-])cc1` gave V1R ag counter -1, OXTR agonist -1, CHO parental Ca -21, OX1R antag-1 51*, OXTR potentiate -2 and OX1R antag-2 -15.
Screening CCOC(=O)n1ccc(C(=O)Nc2ccccc2F)n1 returned V1R ag counter 0, OXTR agonist 0, CHO parental Ca 29*, OX1R antag-1 7, OXTR potentiate 8 and OX1R antag-2 -7.
For COc1ccccc1N(C(=O)c1ccco1)C(C(=O)NC1CCCCC1)c1cc(OC)c(OC)c(OC)c1 (centres undefined) the results were V1R ag counter -1, OXTR agonist -1, CHO parental Ca -23, OX1R antag-1 42*, OXTR potentiate -3 and OX1R antag-2 -23.
For CCN(CCNC(=O)C1CCN(S(=O)(=O)c2cccc3nsnc23)CC1)c1ccccc1 the results were V1R ag counter 3, OXTR agonist 0, CHO parental Ca -10, OX1R antag-1 30, OXTR potentiate -13 and OX1R antag-2 -19.
For O=C(N/N=C/C=C\c1cccc([N+](=O)[O-])c1)c1cccnc1 the results were V1R ag counter 0, OXTR agonist -2, CHO parental Ca -4, OX1R antag-1 36*, OXTR potentiate -9 and OX1R antag-2 -20.
O=C(Nc1cc(-c2nc3ncccc3o2)ccc1Cl)c1cccs1 was read as V1R ag counter 1, OXTR agonist 0, CHO parental Ca -23, OX1R antag-1 67*, OXTR potentiate -11 and OX1R antag-2 -33.
